11 compounds from ChEMBL document CHEMBL1122003, “Preparation and antiinflammatory activity of 2- and 4-pyridones” (J Med Chem, 1982) can be followed below.

In data set [1] the test system is Rattus norvegicus. Nature of the data set: Effective dose of compound that reduce edema by at least 25% in 50% of animals. In kind it is functional. Summed up: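 Rats, fasted 2 h, water ad libitum; compound given orally in 0.25% methylcellulose, controls vehicle only, at several doses below the 200 mg/kg screen. Carrageenan (1% sterile, 0.05 cm³) injected into left hind foot pad 1 h later. Paw volume measured at 3 h.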

In data set [2] the test system is Rattus norvegicus. The experiment in a line: Percent reduction of edema was measured after oral administration at 200 mg/kg using carrageenan-induced pedal edema assay. The data set is classed as functional. Summed up: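 Rats fasted 2 h; single oral 200 mg/kg in 0.25% methylcellulose, vehicle controls. Carrageenan (1% sterile, 0.05 cm³) injected into left hind foot pad 1 h after dosing. Paw volume measured at peak swelling, 3 h, by displacement apparatus; edema from differential paw volume, expressed as % reduction vs control.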
On the technique in general: In the carrageenan paw model, swelling and tenderness develop within hours.

Data set [3] in a line: (§1) Lethal dose of compound was determined in mice by standard multidimensional observational assay. The data set is classed as toxicity, organism-based. The note with it: mouse, in vivo. An outline of the steps: (§2)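 Approximate LD50 in mice, estimated from a standard multidimensional observational assay and calculated by the Litchfield–Wilcoxon method.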
Data set [4] concerns Rattus norvegicus. Nature of the data set: Effective dose of compound that reduce edema in adrenolectomized rats by at least 25% in 50% of animals. In kind it is functional. Summed up:
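Rats adrenalectomized several days before assay; otherwise as the intact-rat test: fasted 2 h, oral dosing in 0.25% methylcellulose at several doses, carrageenan (1%, 0.05 cm³) into left hind foot pad 1 h later, paw volume at 3 h.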

For another data set, the species on record is Mus musculus. The data set is described as §1. The data set is classed as toxicity, organism-based. The note with it: in vivo. Summed up: as §2
Setting [5] is: Rattus norvegicus, read-out: ED50.

In general, ED50 refers to the midpoint of the dose-response relation. For orientation: LD50 means the dose at which mortality reaches 50%. Low values mean a more toxic substance, high ones a less toxic substance.

Several values for one entry are separate records, joined by “and”; a condition that tells them apart may be missing. Identical values can stand only once. A value given as a limit tells only on which side of the number the result lay.

For the compound `Cc1ccccc1NC(=O)c1c(C)n(-c2ccccc2C)c(C)cc1=O`, the ED50 in the data set on Rattus norvegicus [1] (setting [5]) came out at 80 mg/kg; with Rattus norvegicus [4], 84.8 mg/kg. Moreover, in the data set with Rattus norvegicus [2] (200 mg/kg), the Reduction is 17% and 49%. This compound had an LD50 in data set [3] of 562 mg/kg.
On to `COc1ccc(OC)c(NC(=O)c2c(C)n(-c3cc(OC)ccc3OC)c(C)cc2=O)c1`, for which the Reduction with Rattus norvegicus [2] is given as 0%. Moreover, the median lethal dose (LD50) in data set [3] came out at 562 mg/kg.
`COc1ccccc1NC(=O)c1c(C)n(-c2ccccc2OC)c(C)cc1=O`: the ED50 in the data set on Rattus norvegicus [1] (setting [5]) is 28 mg/kg; in the data set on Rattus norvegicus [4], 200 mg/kg. Besides, the figures for the LD50 (in data set [3]; in the data set filed under Mus musculus) were 562 mg/kg and 300 mg/kg, respectively.
For the compound `Cc1cc(=O)c(C(=O)Nc2ccccc2Cl)c(C)n1-c1ccccc1Cl`, in the data set on Rattus norvegicus [2] (200 mg/kg), the Reduction is 2% and 8%. The LD50 (in data set [3]; in the data set filed under Mus musculus) was 562 mg/kg throughout.
In the data set with Rattus norvegicus [2], `O=C(Nc1ccccc1)c1c(-c2ccccc2)n(-c2ccccc2)c(-c2ccccc2)cc1=O` had a Reduction of 0%. The LD50 in data set [3] turned out to be 562 mg/kg.
Consider `Cc1cc(=O)c(C(=O)Nc2ccc(Cl)cc2)c(C)n1-c1ccc(Cl)cc1`, for which, in the data set with Rattus norvegicus [2] (200 mg/kg), the Reduction was 58% and 62%.
In the data set on Rattus norvegicus [2], `Cc1c(Br)c(=O)c(C(=O)Nc2ccccc2)c(C)n1-c1ccccc1` gave a Reduction of 23%. Further, in data set [3], the LD50 was determined as 562 mg/kg.
With `Cc1cccc(C)c1NC(=O)c1c(C)n(-c2c(C)cccc2C)c(C)cc1=O`, in the data set on Rattus norvegicus [2] (200 mg/kg), the Reduction was 31% and 26%.
Consider `Cc1cccc(NC(=O)c2c(C)n(-c3cccc(C)c3C)c(C)cc2=O)c1C`, for which the Reduction in the data set with Rattus norvegicus [2] turned out to be 0%. The compound also yielded an LD50 in data set [3] of 562 mg/kg.
As for `Cc1cc(=O)c(C(=O)Nc2ccccc2)c(C)n1-c1ccccc1`, the ED50 in the data set on Rattus norvegicus [1] is above 200 mg/kg; in the data set on Rattus norvegicus [1] (setting [5]) it was 200 mg/kg. Besides, the Reduction in the data set on Rattus norvegicus [2] (200 mg/kg) was 25% and 33%. Moreover, the median lethal dose (LD50) (in data set [3]; in the data set listed under Mus musculus) was 562 mg/kg each time.
As for `Cc1cc(C)c(NC(=O)c2c(C)n(-c3c(C)cc(C)cc3C)c(C)cc2=O)c(C)c1`, the Reduction in the data set with Rattus norvegicus [2] is 53%.
